How the values were obtained:
[1] = target: T1, Phosphatidylinositol 4,5-bisphosphate 3-kinase catalytic subunit delta isoform (Homo sapiens, UniProt O00329); assay: Inhibition of PI3Kdelta (unknown origin) using PIP2 as substrate preincubated for 15 mins followed by substrate addition measured after 60 mins in presence of ATP by HTRF method
T1 sequence (O00329 whole entry): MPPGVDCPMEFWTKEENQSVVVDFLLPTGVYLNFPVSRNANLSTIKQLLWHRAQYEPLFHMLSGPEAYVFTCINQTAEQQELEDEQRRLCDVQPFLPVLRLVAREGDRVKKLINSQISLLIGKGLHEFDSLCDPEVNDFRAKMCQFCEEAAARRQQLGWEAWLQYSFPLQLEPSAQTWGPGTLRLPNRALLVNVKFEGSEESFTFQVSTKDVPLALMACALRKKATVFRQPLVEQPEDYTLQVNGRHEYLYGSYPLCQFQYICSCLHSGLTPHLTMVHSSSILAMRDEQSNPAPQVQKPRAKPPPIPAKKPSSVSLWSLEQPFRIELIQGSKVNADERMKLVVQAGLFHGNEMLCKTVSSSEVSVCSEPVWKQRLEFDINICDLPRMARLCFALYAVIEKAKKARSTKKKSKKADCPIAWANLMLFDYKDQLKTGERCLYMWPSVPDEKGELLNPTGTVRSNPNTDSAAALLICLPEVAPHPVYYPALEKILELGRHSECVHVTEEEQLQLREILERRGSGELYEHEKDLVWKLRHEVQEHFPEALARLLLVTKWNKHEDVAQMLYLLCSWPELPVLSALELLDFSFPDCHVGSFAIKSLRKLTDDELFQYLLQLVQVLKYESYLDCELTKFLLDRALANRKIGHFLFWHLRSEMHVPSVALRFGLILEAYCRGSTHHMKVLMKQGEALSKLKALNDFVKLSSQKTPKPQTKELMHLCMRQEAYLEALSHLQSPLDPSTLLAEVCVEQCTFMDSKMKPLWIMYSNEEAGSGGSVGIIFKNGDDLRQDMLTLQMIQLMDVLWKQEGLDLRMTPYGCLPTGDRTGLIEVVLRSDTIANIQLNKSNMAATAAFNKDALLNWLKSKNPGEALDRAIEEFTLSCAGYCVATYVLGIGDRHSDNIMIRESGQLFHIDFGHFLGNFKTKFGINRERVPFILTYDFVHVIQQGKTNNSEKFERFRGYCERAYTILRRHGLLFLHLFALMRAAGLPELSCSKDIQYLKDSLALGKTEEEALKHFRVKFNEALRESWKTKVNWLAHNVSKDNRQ
Outline: (§1)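 For PI3Kδ, substrate concentration limits measurable potency to about pIC50 9.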

[2] = target: Phosphatidylinositol 4,5-bisphosphate 3-kinase catalytic subunit beta isoform (Homo sapiens, UniProt P42338); assay: Inhibition of PI3Kbeta (unknown origin) using PIP2 as substrate preincubated for 15 mins followed by substrate addition measured after 60 mins in presence of ATP by HTRF method
[3] = target: Phosphatidylinositol 4,5-bisphosphate 3-kinase catalytic subunit gamma isoform (Homo sapiens, UniProt P48736); assay: Inhibition of PI3Kgamma (unknown origin) using PIP2 as substrate preincubated for 15 mins followed by substrate addition measured after 60 mins in presence of ATP by HTRF method
[4] = target: Phosphatidylinositol 4,5-bisphosphate 3-kinase catalytic subunit alpha isoform (Homo sapiens, UniProt P42336); assay: Inhibition of PI3Kalpha (unknown origin) using PIP2 as substrate preincubated for 15 mins followed by substrate addition measured after 60 mins in presence of ATP by HTRF method; outline: as §1
[5] = target: C-C chemokine receptor type 5 (Homo sapiens, UniProt P51681); assay: Antagonist activity at human CCR5 expressed in HEK 293 Glosensor cells assessed as reduction in RANTES-induced intracellular calcium levels preincubated for 30 mins followed by RANTES addition measured at 2 secs time interval for 5 mins by Fluo-4-AM dye based fluorescence assay; format: functional, cell-based
Chain of C-C chemokine receptor type 5 (P51681 whole entry): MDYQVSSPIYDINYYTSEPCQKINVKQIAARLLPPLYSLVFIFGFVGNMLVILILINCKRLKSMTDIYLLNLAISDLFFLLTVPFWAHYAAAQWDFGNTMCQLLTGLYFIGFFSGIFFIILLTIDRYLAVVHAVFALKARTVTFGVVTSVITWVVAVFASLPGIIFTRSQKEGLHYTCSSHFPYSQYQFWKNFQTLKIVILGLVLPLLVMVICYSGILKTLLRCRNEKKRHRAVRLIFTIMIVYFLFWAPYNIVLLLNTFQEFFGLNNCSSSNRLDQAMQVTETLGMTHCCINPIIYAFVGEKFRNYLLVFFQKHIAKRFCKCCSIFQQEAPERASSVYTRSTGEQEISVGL

Chain of Phosphatidylinositol 4,5-bisphosphate 3-kinase catalytic subunit gamma isoform (P48736 whole entry, canonical isoform): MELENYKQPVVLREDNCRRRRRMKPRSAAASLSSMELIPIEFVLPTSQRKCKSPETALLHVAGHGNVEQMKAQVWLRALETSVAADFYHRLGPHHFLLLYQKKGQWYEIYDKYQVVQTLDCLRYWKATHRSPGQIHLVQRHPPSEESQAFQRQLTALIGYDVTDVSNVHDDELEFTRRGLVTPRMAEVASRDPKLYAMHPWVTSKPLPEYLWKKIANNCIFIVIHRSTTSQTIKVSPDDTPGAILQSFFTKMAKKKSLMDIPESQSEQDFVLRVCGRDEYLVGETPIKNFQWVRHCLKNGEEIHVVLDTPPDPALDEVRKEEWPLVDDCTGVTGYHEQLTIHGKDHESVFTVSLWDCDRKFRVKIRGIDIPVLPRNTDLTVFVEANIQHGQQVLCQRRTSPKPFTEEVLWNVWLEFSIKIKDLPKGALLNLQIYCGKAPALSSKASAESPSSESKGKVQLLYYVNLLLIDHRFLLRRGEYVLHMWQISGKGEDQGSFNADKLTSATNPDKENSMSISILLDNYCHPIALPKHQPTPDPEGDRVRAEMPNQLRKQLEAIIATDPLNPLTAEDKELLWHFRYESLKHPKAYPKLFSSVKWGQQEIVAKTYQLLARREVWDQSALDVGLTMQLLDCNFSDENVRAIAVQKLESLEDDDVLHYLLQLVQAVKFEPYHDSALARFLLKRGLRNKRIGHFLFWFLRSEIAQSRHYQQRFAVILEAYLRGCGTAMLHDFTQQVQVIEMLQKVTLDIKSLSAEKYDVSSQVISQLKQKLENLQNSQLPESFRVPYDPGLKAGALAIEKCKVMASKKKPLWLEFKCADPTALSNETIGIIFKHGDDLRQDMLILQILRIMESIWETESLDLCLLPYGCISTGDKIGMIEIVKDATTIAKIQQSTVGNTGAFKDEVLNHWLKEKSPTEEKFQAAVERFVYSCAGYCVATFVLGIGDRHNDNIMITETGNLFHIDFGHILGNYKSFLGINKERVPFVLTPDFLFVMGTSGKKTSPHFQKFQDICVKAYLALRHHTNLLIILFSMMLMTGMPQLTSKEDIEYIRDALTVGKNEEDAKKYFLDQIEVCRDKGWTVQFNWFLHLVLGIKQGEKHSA
Chain of Phosphatidylinositol 4,5-bisphosphate 3-kinase catalytic subunit alpha isoform (P42336 whole entry, canonical isoform): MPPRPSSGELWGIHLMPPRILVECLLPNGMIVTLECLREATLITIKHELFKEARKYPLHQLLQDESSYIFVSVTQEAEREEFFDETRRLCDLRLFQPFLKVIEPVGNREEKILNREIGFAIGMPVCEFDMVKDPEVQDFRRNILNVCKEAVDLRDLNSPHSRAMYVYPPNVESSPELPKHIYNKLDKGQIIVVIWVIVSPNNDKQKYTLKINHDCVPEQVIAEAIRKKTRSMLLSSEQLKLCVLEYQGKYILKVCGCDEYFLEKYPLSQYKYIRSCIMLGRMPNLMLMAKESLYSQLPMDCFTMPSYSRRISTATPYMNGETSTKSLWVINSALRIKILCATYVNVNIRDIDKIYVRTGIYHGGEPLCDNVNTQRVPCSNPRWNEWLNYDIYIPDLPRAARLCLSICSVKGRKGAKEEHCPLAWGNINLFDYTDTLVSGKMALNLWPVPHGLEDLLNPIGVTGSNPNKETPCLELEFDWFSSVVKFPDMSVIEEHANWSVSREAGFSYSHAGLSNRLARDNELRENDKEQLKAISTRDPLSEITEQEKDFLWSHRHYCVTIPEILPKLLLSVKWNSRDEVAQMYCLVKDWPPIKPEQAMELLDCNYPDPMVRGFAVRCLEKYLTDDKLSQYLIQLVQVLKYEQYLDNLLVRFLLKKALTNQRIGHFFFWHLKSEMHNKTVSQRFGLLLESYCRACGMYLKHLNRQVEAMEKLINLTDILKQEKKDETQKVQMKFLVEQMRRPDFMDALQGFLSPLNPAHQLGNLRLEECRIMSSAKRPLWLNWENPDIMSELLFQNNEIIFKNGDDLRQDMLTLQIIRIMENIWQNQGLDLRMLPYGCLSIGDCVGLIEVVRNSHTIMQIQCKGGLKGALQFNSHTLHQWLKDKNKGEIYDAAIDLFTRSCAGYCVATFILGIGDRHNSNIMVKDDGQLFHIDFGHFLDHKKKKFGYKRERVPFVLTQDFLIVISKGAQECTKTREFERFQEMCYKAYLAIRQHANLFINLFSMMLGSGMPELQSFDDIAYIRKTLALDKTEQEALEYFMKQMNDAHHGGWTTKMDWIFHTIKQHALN
Chain of Phosphatidylinositol 4,5-bisphosphate 3-kinase catalytic subunit beta isoform (P42338 whole entry, canonical isoform): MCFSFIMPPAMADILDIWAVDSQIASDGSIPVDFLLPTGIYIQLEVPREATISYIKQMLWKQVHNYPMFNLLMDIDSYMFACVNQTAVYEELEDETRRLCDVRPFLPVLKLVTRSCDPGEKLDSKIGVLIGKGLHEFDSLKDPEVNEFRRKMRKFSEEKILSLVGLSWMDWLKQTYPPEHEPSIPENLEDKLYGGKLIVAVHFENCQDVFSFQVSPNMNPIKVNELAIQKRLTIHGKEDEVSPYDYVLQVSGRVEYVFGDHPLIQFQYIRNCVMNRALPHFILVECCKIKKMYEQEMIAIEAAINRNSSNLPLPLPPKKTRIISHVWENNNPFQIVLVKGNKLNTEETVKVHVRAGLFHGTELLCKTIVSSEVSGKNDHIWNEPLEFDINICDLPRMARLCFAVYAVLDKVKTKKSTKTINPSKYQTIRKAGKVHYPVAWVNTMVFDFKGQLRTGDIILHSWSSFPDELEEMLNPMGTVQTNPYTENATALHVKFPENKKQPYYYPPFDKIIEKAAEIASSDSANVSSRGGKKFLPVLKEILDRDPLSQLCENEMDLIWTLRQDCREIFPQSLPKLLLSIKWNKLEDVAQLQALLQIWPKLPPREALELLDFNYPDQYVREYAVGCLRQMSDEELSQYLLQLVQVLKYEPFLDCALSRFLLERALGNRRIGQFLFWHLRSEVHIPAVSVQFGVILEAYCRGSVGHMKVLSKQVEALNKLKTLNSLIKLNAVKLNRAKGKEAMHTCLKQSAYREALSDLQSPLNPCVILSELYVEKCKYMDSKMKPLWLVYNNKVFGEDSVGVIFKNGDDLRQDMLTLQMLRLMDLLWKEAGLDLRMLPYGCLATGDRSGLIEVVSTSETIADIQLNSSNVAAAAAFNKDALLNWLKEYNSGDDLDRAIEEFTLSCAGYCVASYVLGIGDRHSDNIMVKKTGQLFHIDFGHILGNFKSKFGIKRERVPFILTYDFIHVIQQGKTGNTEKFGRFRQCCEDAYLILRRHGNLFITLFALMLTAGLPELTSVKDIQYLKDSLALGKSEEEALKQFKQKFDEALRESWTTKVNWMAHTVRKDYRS

| SMILES | IC50 [1] | IC50 [2] | IC50 [3] | IC50 [4] | Kd [5] |
| --- | --- | --- | --- | --- | --- |
| Cc1nncn1C1CCN(Cc2cc3nc(-c4cccc5[nH]ncc45)nc(N4CCOCC4)c3s2)CC1 | 0.01 µM | 1 µM | 1 µM | 0.316 µM |  |
| Oc1cccc(-c2nc(N3CCOCC3)c3sc(CN4CC[C@H]5[C@H](CCc6nnc(C(F)(F)F)n65)C4)cc3n2)c1 (relative stereo) | 0.000631 µM | 0.0501 µM | 0.158 µM | 0.0631 µM |  |
| Cc1nnc2n1[C@H]1CCN(Cc3cc4nc(-c5cccc6[nH]ccc56)nc(N5CCOCC5)c4s3)C[C@@H]1CC2 (relative stereo) | 0.001 µM | 0.316 µM | 0.794 µM | 2 µM |  |
| Cc1nnc2n1[C@H]1CCN(Cc3cc4nc(-c5cccc6[nH]ncc56)nc(N5CCOCC5)c4s3)C[C@H]1CC2 (relative stereo) | 0.00316 µM | 1.26 µM | 1.26 µM | 1.58 µM |  |
| Cc1nnc2n1[C@H]1CCN(CC[C@H](NC(=O)C3CCC(F)(F)CC3)c3ccccc3)C[C@H]1CC2 (racemic) |  |  |  |  | 0.316 µM |
| FC(F)(F)c1nnc2n1[C@H]1CCN(Cc3cc4nc(-c5cccc6[nH]ncc56)nc(N5CCOCC5)c4s3)C[C@@H]1CC2 (relative stereo) | 0.00794 µM | 0.631 µM | 1 µM | 0.158 µM |  |
| Oc1cccc(-c2nc(N3CCOCC3)c3sc(CN4CC[C@H]5[C@@H](CCc6nnc(C(F)(F)F)n65)C4)cc3n2)c1 (relative stereo) | 0.001 µM | 0.0501 µM | 0.2 µM | 0.0316 µM |  |
| FC(F)(F)c1nncn1C1CCN(Cc2cc3nc(-c4cccc5[nH]ncc45)nc(N4CCOCC4)c3s2)CC1 | 0.02 µM | 1.26 µM | 0.794 µM | 0.316 µM |  |
| FC(F)(F)c1nnc2n1[C@H]1CCN(Cc3cc4nc(-c5cccc6[nH]ncc56)nc(N5CCOCC5)c4s3)C[C@H]1CC2 (relative stereo) | 0.00251 µM | 0.398 µM | 0.794 µM | 0.316 µM |  |
| Cc1nnc2n1[C@H]1CCN(Cc3cc4nc(-c5cccc6[nH]ncc56)nc(N5CCOCC5)c4s3)C[C@@H]1CC2 (relative stereo) | 0.00398 µM | 0.501 µM | 0.316 µM | 0.158 µM |  |
| Cc1nncn1C1CCN(Cc2cc3nc(-c4cccc5[nH]ccc45)nc(N4CCOCC4)c3s2)CC1 | 0.00398 µM | 0.398 µM |  | 2 µM |  |
| Cc1nnc2n1[C@H]1CCN(Cc3cc4nc(-c5cccc(O)c5)nc(N5CCOCC5)c4s3)C[C@@H]1CC2 (relative stereo) | 0.000794 µM | 0.126 µM | 0.501 µM | 0.1 µM |  |
| Oc1cccc(-c2nc(N3CCOCC3)c3sc(CN4CCC(n5cnnc5C(F)(F)F)CC4)cc3n2)c1 | 0.00251 µM | 0.1 µM | 0.158 µM | 0.0631 µM |  |
| Cc1nnc2n1[C@@H]1CCN(CC[C@H](NC(=O)C3CCC(F)(F)CC3)c3ccccc3)C[C@@H]1CC2 (relative stereo) |  |  |  |  | 0.01 µM |
| FC(F)(F)c1nnc2n1[C@H]1CCN(Cc3cc4nc(-c5cccc6[nH]ccc56)nc(N5CCOCC5)c4s3)C[C@H]1CC2 (relative stereo) | 0.000794 µM | 0.1 µM | 0.631 µM | 1.58 µM |  |
| FC(F)(F)c1nncn1C1CCN(Cc2cc3nc(-c4cccc5[nH]ccc45)nc(N4CCOCC4)c3s2)CC1 | 0.02 µM | 0.794 µM | 3.16 µM | 3.98 µM |  |
| FC(F)(F)c1nnc2n1[C@H]1CCN(Cc3cc4nc(-c5cccc6[nH]ccc56)nc(N5CCOCC5)c4s3)C[C@@H]1CC2 (relative stereo) | 0.00158 µM | 0.158 µM | 0.398 µM | 0.501 µM |  |
| Cc1nncn1C1CCN(Cc2cc3nc(-c4cccc(O)c4)nc(N4CCOCC4)c3s2)CC1 | 0.00398 µM | 0.158 µM | 0.2 µM | 0.1 µM |  |
| Cc1nnc2n1[C@H]1CCN(Cc3cc4nc(-c5cccc6[nH]ccc56)nc(N5CCOCC5)c4s3)C[C@H]1CC2 (relative stereo) | 0.000794 µM | 0.316 µM | 1.58 µM | 3.16 µM |  |

From ChEMBL document CHEMBL4052600 (J Med Chem, 2017)
